ChEMBL document CHEMBL1681706, “Design and synthesis of novel CCR2 antagonists: investigation of non-aryl/heteroaryl binding motifs” (Bioorg Med Chem Lett, 2011)

How the values were obtained:
hERG (KCNH2) = hERG (KCNH2) (Homo sapiens, UniProt Q12809); experiment: Displacement of dofetilide from human ERG at 10 uM; settings: probe dofetilide
Outline: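 hERG dofetilide assay, read out as percent inhibition at a single concentration of test compound.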

[1] = target: T1, C-C chemokine receptor type 2 (Homo sapiens, UniProt P41597); experiment: Displacement of [125I]MCP1 from human CCR2 at 0.30 uM preincubated 30 mins by human whole cell binding assay
Target sequence in this assay (P41597 whole entry, looked up): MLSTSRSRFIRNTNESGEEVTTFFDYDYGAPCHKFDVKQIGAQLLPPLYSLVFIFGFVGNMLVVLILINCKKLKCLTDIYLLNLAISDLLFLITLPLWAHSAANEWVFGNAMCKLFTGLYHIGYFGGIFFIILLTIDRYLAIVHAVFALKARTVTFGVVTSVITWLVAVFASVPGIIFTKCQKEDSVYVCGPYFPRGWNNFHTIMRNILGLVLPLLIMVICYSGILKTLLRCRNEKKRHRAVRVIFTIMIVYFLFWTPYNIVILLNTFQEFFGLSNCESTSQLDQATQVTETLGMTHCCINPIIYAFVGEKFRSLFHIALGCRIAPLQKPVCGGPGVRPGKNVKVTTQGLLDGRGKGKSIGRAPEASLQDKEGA

[2] = Half life in human liver microsomes at 1 uM; format: ADME, Microsome
Outline: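 Human liver microsome stability test, read out as half-life (t1/2, min) after a single low dose of compound.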

[3] = target: T1, C-C chemokine receptor type 2; experiment: Displacement of [125I]MCP1 from human CCR2 preincubated 30 mins by human whole cell binding assay
Outline: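 Whole cell binding to human CCR2, with a 30 min preincubation with compound.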
Target sequence in this assay (P41597 whole entry): as the sequence (P41597 whole entry, looked up) above

[4] = target: T1, C-C chemokine receptor type 2; experiment: Displacement of [125I]MCP1 from human CCR2 preincubated 1 hrs by human whole cell binding assay
Outline: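 Human CCR2 whole cell binding, with compound preincubated for 1 h before the binding read-out.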
Target sequence in this assay (P41597 whole entry): as the sequence (P41597 whole entry, looked up) above

[5] = Apparent permeability from apical to basolateral side of MDCK cells; format: ADME, cell-based, Canis lupus familiaris; settings: dog
[6] = Efflux ratio of permeability from basolateral to apical over apical to basolateral side of MDCK cells; format: ADME, cell-based, Canis lupus familiaris; settings: dog
[7] = Apparent permeability from basolateral to apical side of MDCK cells; format: ADME, cell-based, Canis lupus familiaris; settings: dog
[8] = target: T1, C-C chemokine receptor type 2; experiment: Displacement of [125I]MCP1 from human CCR2 at 0.30 uM by human whole cell binding assay
Target sequence in this assay (P41597 whole entry, looked up): as above

[9] = target: T1, C-C chemokine receptor type 2; experiment: Displacement of [125I]MCP1 from human CCR2 at 0.30 uM preincubated 1 hr by human whole cell binding assay
Target sequence in this assay (P41597 whole entry, looked up): as above

hERG (KCNH2), sequence (Q12809 whole entry): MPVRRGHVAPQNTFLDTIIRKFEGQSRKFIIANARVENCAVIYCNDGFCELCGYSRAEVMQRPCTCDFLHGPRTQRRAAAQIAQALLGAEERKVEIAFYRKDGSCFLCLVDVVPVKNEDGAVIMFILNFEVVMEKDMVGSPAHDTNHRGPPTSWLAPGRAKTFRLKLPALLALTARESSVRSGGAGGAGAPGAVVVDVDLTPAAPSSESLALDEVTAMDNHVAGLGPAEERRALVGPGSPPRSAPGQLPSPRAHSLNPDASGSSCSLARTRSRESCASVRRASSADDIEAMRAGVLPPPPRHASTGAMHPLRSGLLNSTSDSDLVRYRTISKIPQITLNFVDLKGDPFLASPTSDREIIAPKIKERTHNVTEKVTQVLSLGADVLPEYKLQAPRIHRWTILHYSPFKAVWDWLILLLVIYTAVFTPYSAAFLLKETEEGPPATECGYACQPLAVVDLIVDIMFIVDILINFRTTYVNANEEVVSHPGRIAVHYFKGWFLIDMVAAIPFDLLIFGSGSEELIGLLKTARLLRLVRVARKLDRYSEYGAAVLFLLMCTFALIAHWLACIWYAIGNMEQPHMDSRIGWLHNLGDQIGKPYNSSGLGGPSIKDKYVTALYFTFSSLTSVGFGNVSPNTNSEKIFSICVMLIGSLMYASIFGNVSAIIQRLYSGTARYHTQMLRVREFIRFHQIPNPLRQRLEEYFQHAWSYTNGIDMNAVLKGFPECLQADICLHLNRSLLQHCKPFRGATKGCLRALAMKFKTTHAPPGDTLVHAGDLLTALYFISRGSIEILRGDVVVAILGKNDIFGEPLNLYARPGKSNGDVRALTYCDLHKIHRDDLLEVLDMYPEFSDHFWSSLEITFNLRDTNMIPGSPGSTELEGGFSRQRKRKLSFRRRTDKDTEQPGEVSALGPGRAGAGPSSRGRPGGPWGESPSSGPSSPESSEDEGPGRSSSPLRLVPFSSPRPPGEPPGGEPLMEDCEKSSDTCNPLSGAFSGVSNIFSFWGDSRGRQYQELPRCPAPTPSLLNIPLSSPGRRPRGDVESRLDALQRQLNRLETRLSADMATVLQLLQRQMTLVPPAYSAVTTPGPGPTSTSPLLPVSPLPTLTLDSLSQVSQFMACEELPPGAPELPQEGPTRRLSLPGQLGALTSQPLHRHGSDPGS

## CC(C)[C@]1(C(=O)N2C[C@@H]3C[C@H]2CN3C(=O)C2CCOCC2)CC[C@@H](NC2CCOCC2)C1
hERG (KCNH2)
  inhibition at 10 µM: 0%
[1]
  Activity: 46%
[2]
  half-life at 1 µM: > 2 h

## CC(CC(=O)N1C[C@@H]2C[C@H]1CN2C(=O)[C@@]1(C(C)C)CC[C@@H](NC2CCOCC2)C1)C(F)(F)F (stereo partly specified)
[3]
  IC50: 13 nM
hERG (KCNH2)
  inhibition at 10 µM: 5%
[2]
  half-life at 1 µM: > 2 h

## CO[C@@H]1COCC[C@@H]1N[C@@H]1CC[C@@](C(=O)N2C[C@@H]3C[C@H]2CN3C(=O)C2CCCC2)(C(C)C)C1
[3]
  IC50: 11.1 nM
[4]
  IC50: 8.5 nM
hERG (KCNH2)
  inhibition at 10 µM: 6.7%
[2]
  half-life at 1 µM: > 2 h

## CC(C)[C@]1(C(=O)N2C[C@@H]3C[C@H]2CN3C(=O)OC(C)(C)C)CC[C@@H](NC2CCOCC2)C1
[4]
  IC50: 5 nM
hERG (KCNH2)
  inhibition at 10 µM: 4.8%
[2]
  half-life at 1 µM: > 2 h

## CC(C)[C@]1(C(=O)N2C[C@@H]3C[C@H]2CN3C(=O)OC2CCCC2)CC[C@@H](NC2CCOCC2F)C1 (stereo partly specified)
[3]
  IC50: 3.1 nM
hERG (KCNH2)
  inhibition at 10 µM: 0%
[2]
  half-life at 1 µM: 0.283 h

## CC(C)[C@]1(C(=O)N2C[C@@H]3C[C@H]2CN3C(=O)c2ccccc2)CC[C@@H](NC2CCOCC2F)C1 (stereo partly specified)
[3]
  IC50: 17.5 nM
hERG (KCNH2)
  inhibition at 10 µM: 0%

## CCC(=O)N1C[C@@H]2C[C@H]1CN2C(=O)[C@@]1(C(C)C)CC[C@@H](NC2CCOCC2)C1
hERG (KCNH2)
  inhibition at 10 µM: 6%
[1]
  Activity: 28%
[2]
  half-life at 1 µM: > 2 h

## CC(C)[C@]1(C(=O)N2C[C@@H]3C[C@H]2CN3C(=O)C2CCCC2)CC[C@@H](NC2CCOCC2F)C1 (stereo partly specified)
[3]
  IC50: 13.9 nM
hERG (KCNH2)
  inhibition at 10 µM: 3%
[2]
  half-life at 1 µM: > 2 h

## CC(C)[C@]1(C(=O)N2C[C@@H]3C[C@H]2CN3C(=O)C2CCC2)CC[C@@H](NC2CCOCC2)C1
[4]
  IC50: 32 nM
hERG (KCNH2)
  inhibition at 10 µM: 6%
[2]
  half-life at 1 µM: > 2 h

## CC(C)[C@]1(C(=O)N2C[C@@H]3C[C@H]2CN3C(=O)CCC(F)(F)F)CC[C@@H](NC2CCOCC2)C1
[3]
  IC50: 14.6 nM
hERG (KCNH2)
  inhibition at 10 µM: 1%
[2]
  half-life at 1 µM: > 2 h

## CC(CC(=O)N1C[C@@H]2C[C@H]1CN2C(=O)[C@@]1(C(C)C)CC[C@@H](NC2CCOCC2F)C1)C(F)(F)F (stereo partly specified)
[5]
  Papp A→B: 11.8 ×10⁻⁶ cm/s
[3]
  IC50: 12.8 nM
hERG (KCNH2)
  inhibition at 10 µM: 0%
[2]
  half-life at 1 µM: > 2 h
[6]
  efflux ratio: 0.8
[7]
  Papp B→A: 10.2 ×10⁻⁶ cm/s

## CC(C)[C@]1(C(=O)N2C[C@@H]3C[C@H]2CN3C(=O)CC2CCCC2)CC[C@@H](NC2CCOCC2F)C1 (stereo partly specified)
[3]
  IC50: 14.7 nM
hERG (KCNH2)
  inhibition at 10 µM: 3%
[2]
  half-life at 1 µM: 0.8 h

## CC(C)[C@]1(C(=O)N2C[C@@H]3C[C@H]2CN3C(=O)C2CCCCC2)CC[C@@H](NC2CCOCC2F)C1 (stereo partly specified)
[3]
  IC50: 15.2 nM
hERG (KCNH2)
  inhibition at 10 µM: 0%
[2]
  half-life at 1 µM: 0.917 h

## CC(C)[C@]1(C(=O)N2CCN(C(=O)OC(C)(C)C)CC2)CC[C@@H](NC2CCOCC2)C1
[8]
  Activity: 24%

## CC(C)[C@]1(C(=O)N2C[C@@H]3C[C@H]2CN3C(=O)C2CCC2)CC[C@@H](NC2CCOCC2F)C1 (stereo partly specified)
[3]
  IC50: 38.4 nM
hERG (KCNH2)
  inhibition at 10 µM: 17%
[2]
  half-life at 1 µM: 0.35 h

## CC(C)[C@]1(C(=O)N2C[C@@H]3C[C@H]2CN3C(=O)OC(C)(C)C)CC[C@@H](NC2CCOCC2F)C1 (stereo partly specified)
[4]
  IC50: 4.2 nM
hERG (KCNH2)
  inhibition at 10 µM: 6%
[2]
  half-life at 1 µM: 0.62 h

## CC(C)[C@]1(C(=O)N2C[C@@H]3C[C@H]2CN3C(=O)C(C)(C)C)CC[C@@H](NC2CCOCC2)C1
hERG (KCNH2)
  inhibition at 10 µM: 2%
[1]
  Activity: 23%
[2]
  half-life at 1 µM: > 2 h

## CC(C)[C@]1(C(=O)N2C[C@@H]3C[C@H]2CN3C(=O)C2CCCCC2)CC[C@@H](NC2CCOCC2)C1
[3]
  IC50: 11.6 nM
hERG (KCNH2)
  inhibition at 10 µM: 4%
[2]
  half-life at 1 µM: 1.55 h

## CC(C)[C@]1(C(=O)N2C[C@@H]3C[C@H]2CN3C(=O)C2CCCC2)CC[C@@H](NC2CCOCC2)C1
[4]
  IC50: 12.2 nM
hERG (KCNH2)
  inhibition at 10 µM: 2%
[2]
  half-life at 1 µM: > 2 h

## CC(C)[C@]1(C(=O)N2C[C@@H]3C[C@H]2CN3C(=O)NC(C)(C)C)CC[C@@H](NC2CCOCC2F)C1 (stereo partly specified)
[3]
  IC50: 28 nM
hERG (KCNH2)
  inhibition at 10 µM: 0%
[2]
  half-life at 1 µM: 1.77 h

## CC(C)[C@]1(C(=O)N2C[C@@H]3C[C@H]2CN3C(=O)CC(C)(C)C)CC[C@@H](NC2CCOCC2F)C1 (stereo partly specified)
[3]
  IC50: 39.5 nM
hERG (KCNH2)
  inhibition at 10 µM: 0%
[2]
  half-life at 1 µM: 1.27 h

## CC(C)C(=O)N1C[C@@H]2C[C@H]1CN2C(=O)[C@@]1(C(C)C)CC[C@@H](NC2CCOCC2)C1
hERG (KCNH2)
  inhibition at 10 µM: 3.7%
[1]
  Activity: 40%
[2]
  half-life at 1 µM: > 2 h

## CC(C)[C@]1(C(=O)N2C[C@@H]3C[C@H]2CN3C(=O)N2CCCCC2)CC[C@@H](NC2CCOCC2F)C1 (stereo partly specified)
[3]
  IC50: 75.9 nM
hERG (KCNH2)
  inhibition at 10 µM: 0%

## CC(OC(=O)N1C[C@@H]2C[C@H]1CN2C(=O)[C@@]1(C(C)C)CC[C@@H](NC2CCOCC2F)C1)C(F)(F)F (stereo partly specified)
[3]
  IC50: 3.2 nM
hERG (KCNH2)
  inhibition at 10 µM: 3%
[2]
  half-life at 1 µM: 0.433 h

## CC(C)[C@]1(C(=O)N2C[C@@H]3C[C@H]2CN3C(=O)CC(C)(C)C)CC[C@@H](NC2CCOCC2)C1
[4]
  IC50: 36.9 nM
hERG (KCNH2)
  inhibition at 10 µM: 5.7%
[2]
  half-life at 1 µM: > 2 h

## CC(C)[C@]1(C(=O)N2C[C@@H]3C[C@H]2CN3C(=O)C2CC2)CC[C@@H](NC2CCOCC2)C1
[3]
  IC50: 130 nM
hERG (KCNH2)
  inhibition at 10 µM: 2.3%
[2]
  half-life at 1 µM: > 2 h

## CC(C)COC(=O)N1C[C@@H]2C[C@H]1CN2C(=O)[C@@]1(C(C)C)CC[C@@H](NC2CCOCC2F)C1 (stereo partly specified)
[3]
  IC50: 4.3 nM
hERG (KCNH2)
  inhibition at 10 µM: 0%
[2]
  half-life at 1 µM: 0.467 h

## CC(OC(=O)N1C[C@@H]2C[C@H]1CN2C(=O)[C@@]1(C(C)C)CC[C@@H](NC2CCOCC2)C1)C(F)(F)F (stereo partly specified)
[3]
  IC50: 3.5 nM
hERG (KCNH2)
  inhibition at 10 µM: 2%
[2]
  half-life at 1 µM: 1.3 h

## CO[C@@H]1COCC[C@@H]1N[C@@H]1CC[C@@](C(=O)N2C[C@@H]3C[C@H]2CN3C(=O)OC(C)(C)C)(C(C)C)C1
[4]
  IC50: 2.9 nM
hERG (KCNH2)
  inhibition at 10 µM: 0%
[2]
  half-life at 1 µM: > 2 h

## CO[C@@H]1COCC[C@@H]1N[C@@H]1CC[C@@](C(=O)N2C[C@@H]3C[C@H]2CN3C(=O)C2CCC2)(C(C)C)C1
[4]
  IC50: 11.7 nM
hERG (KCNH2)
  inhibition at 10 µM: 4%
[2]
  half-life at 1 µM: > 2 h

## CC(=O)N1C[C@@H]2C[C@H]1CN2C(=O)[C@@]1(C(C)C)CC[C@@H](NC2CCOCC2)C1
hERG (KCNH2)
  inhibition at 10 µM: 0%
[1]
  Activity: 1%
[2]
  half-life at 1 µM: > 2 h

## CO[C@@H]1COCC[C@@H]1N[C@@H]1CC[C@@](C(=O)N2C[C@@H]3C[C@H]2CN3C(=O)c2ccccc2)(C(C)C)C1
[3]
  IC50: 12 nM
[4]
  IC50: 6.5 nM
hERG (KCNH2)
  inhibition at 10 µM: 7.8%
[2]
  half-life at 1 µM: 1.57 h

## CC(C)[C@]1(C(=O)N2C[C@@H]3C[C@H]2CN3C(=O)CCC(F)(F)F)CC[C@@H](NC2CCOCC2F)C1 (stereo partly specified)
[5]
  Papp A→B: 8.35 ×10⁻⁶ cm/s
[3]
  IC50: 17.3 nM
hERG (KCNH2)
  inhibition at 10 µM: 5%
[2]
  half-life at 1 µM: > 2 h
[6]
  efflux ratio: 0.6
[7]
  Papp B→A: 5.3 ×10⁻⁶ cm/s

## CO[C@@H]1COCC[C@@H]1N[C@@H]1CC[C@@](C(=O)N2CCN(C(=O)OC(C)(C)C)CC2)(C(C)C)C1
[4]
  IC50: 251 nM

## CO[C@@H]1COCC[C@@H]1N[C@@H]1CC[C@@](C(=O)N2C[C@@H]3C[C@H]2CN3C(=O)C(C)(C)C)(C(C)C)C1
hERG (KCNH2)
  inhibition at 10 µM: 6%
[2]
  half-life at 1 µM: > 2 h
[9]
  Activity: 40%

## CO[C@@H]1COCC[C@@H]1N[C@@H]1CC[C@@](C(=O)N2C[C@@H]3C[C@H]2CN3C(=O)CC(C)(C)C)(C(C)C)C1
[3]
  IC50: 24.2 nM
[4]
  IC50: 17 nM
hERG (KCNH2)
  inhibition at 10 µM: 0%
[2]
  half-life at 1 µM: > 2 h
